What all share (assay type): functional
One test concerns MDA-MB-435. Put plainly: Growth inhibition of human MDA-MB-435 cells assessed as growth percentage at 10 uM incubated for 48 hrs by sulforhodamine B assay relative to control. Particulars: MDA-MB-435, 48 h, read-out: Activity. In a few lines:
(§1)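 NCI-60 one-dose screen. Cells in RPMI 1640 with 5% FBS and 2 mM L-glutamine, seeded at 5,000–40,000 cells/well according to doubling time, and preincubated overnight at 37 °C, 5% CO2. A time-zero plate was TCA-fixed at drug addition. Compound from DMSO stock, final 10 µM, 48 h; DMSO vehicle controls. Fixation with TCA, 10% final (16% for suspension cells). SRB stain, Tris solubilization, A515. Result given as % growth versus untreated cells.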

In another test the test system is MCF7. Put plainly: Growth inhibition of human MCF7 cells assessed as growth percentage at 10 uM incubated for 48 hrs by sulforhodamine B assay relative to control. Particulars: MCF7, 48 h, read-out: Activity. An outline of the steps: as §1
Another test has as its system A549. The test is described as follows: Growth inhibition of human A549/ATCC cells assessed as growth percentage at 10 uM incubated for 48 hrs by sulforhodamine B assay relative to control. Particulars: A549, 48 h, read-out: Activity. In a few lines: (§2)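 NCI-60 one-dose screen: cells in RPMI 1640 with 5% FBS and 2 mM L-glutamine, plated at 5,000–40,000 cells/well and preincubated 24 h at 37 °C, 5% CO2. Compound is added from a DMSO stock to a final 10 µM and incubated 48 h. Cells are TCA-fixed and stained with sulforhodamine B, read at 515 nm. Output is % growth versus untreated control, with a time-zero plate.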

The test system of another test is TK-10. The test is described as follows: Growth inhibition of human TK10 cells assessed as growth percentage at 10 uM incubated for 48 hrs by sulforhodamine B assay relative to control. The following applies: TK-10, 48 h, read-out: Activity. In a few lines: (§3)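 NCI-60 single-dose screen. Cells were grown in RPMI 1640 with 5% FBS and 2 mM L-glutamine and plated at 5,000–40,000 cells/well. After an overnight preincubation at 37 °C in 5% CO2, compound was added at a final 10 µM from a DMSO stock, with DMSO/PBS controls. After 48 h, cells were TCA-fixed and stained with 0.4% SRB, and absorbance was read at 515 nm. Growth is given as a percentage of untreated control.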

A further test has as its system PC-3. The test is described as follows: Growth inhibition of human PC3 cells assessed as growth percentage at 10 uM incubated for 48 hrs by sulforhodamine B assay relative to control. Particulars: PC-3, 48 h, read-out: Activity. In a few lines:
as §3

For a further test, the system named is MOLT-4. The test is described as follows: Growth inhibition of human MOLT4 cells assessed as growth percentage at 10 uM incubated for 48 hrs by sulforhodamine B assay relative to control. Particulars: MOLT-4, 48 h, read-out: Activity. In a few lines: as §1
The subject of another test is COLO 205. The test is described as follows: Growth inhibition of human COLO205 cells assessed as growth percentage at 10 uM incubated for 48 hrs by sulforhodamine B assay relative to control. Particulars: COLO 205, 48 h, read-out: Activity. In a few lines: as §2
The subject of another test is SF-539. The test is described as follows: Growth inhibition of human SF539 cells assessed as growth percentage at 10 uM incubated for 48 hrs by sulforhodamine B assay relative to control. The following applies: SF-539, 48 h, read-out: Activity. An outline of the steps:
as §3

The next test relates to SNB-75. The test is described as follows: Growth inhibition of human SNB75 cells assessed as growth percentage at 10 uM incubated for 48 hrs by sulforhodamine B assay relative to control. The following applies: SNB-75, 48 h, read-out: Activity. In a few lines: as §3
For the next test, the system named is SK-MEL-5. The test is described as follows: Growth inhibition of human SK-MEL-5 cells assessed as growth percentage at 10 uM incubated for 48 hrs by sulforhodamine B assay relative to control. The following applies: SK-MEL-5, 48 h, read-out: Activity. In a few lines: as §3
For a further test, the system named is IGROV-1. The test is described as follows: Growth inhibition of human IGROV1 cells assessed as growth percentage at 10 uM incubated for 48 hrs by sulforhodamine B assay relative to control. Particulars: IGROV-1, 48 h, read-out: Activity. An outline of the steps:
as §1

Another test has as its system MDA-MB-468. Put plainly: Growth inhibition of human MDA-MB-468 cells assessed as growth percentage at 10 uM incubated for 48 hrs by sulforhodamine B assay relative to control. Particulars: MDA-MB-468, 48 h, read-out: Activity. An outline of the steps:
as §1

The next test deals with K562. The test is described as follows: Growth inhibition of human K562 cells assessed as growth percentage at 10 uM incubated for 48 hrs by sulforhodamine B assay relative to control. The following applies: K562, 48 h, read-out: Activity. In a few lines: as §1
Another test deals with CAKI-1. Put plainly: Growth inhibition of human Caki1 cells assessed as growth percentage at 10 uM incubated for 48 hrs by sulforhodamine B assay relative to control. Particulars: CAKI-1, 48 h, read-out: Activity. An outline of the steps: as §2
In a further test the test system is SW-620. The test is described as follows: Growth inhibition of human SW620 cells assessed as growth percentage at 10 uM incubated for 48 hrs by sulforhodamine B assay relative to control. The following applies: SW-620, 48 h, read-out: Activity. An outline of the steps:
as §3

A further test has as its system HL-60(TB). Put plainly: Growth inhibition of human HL-60(TB) cells assessed as growth percentage at 10 uM incubated for 48 hrs by sulforhodamine B assay relative to control. The following applies: HL-60, 48 h, read-out: Activity. In a few lines:
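NCI-60 single-dose screen. Cells in RPMI 1640 with 5% FBS and 2 mM L-glutamine are plated at 5,000–40,000 cells/well and preincubated overnight at 37 °C, 5% CO2. Compound is added from a DMSO stock at 10 µM final for 48 h. Cells are TCA-fixed (suspension cells 16% final) and stained with SRB. Absorbance is read at 515 nm, and percentage growth is calculated against untreated controls with a time-zero plate.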

In the next test the test system is HT-29. Put plainly: Growth inhibition of human HT-29 cells assessed as growth percentage at 10 uM incubated for 48 hrs by sulforhodamine B assay relative to control. The following applies: HT-29, 48 h, read-out: Activity. In a few lines: as §1
The test system of another test is M14. The test is described as follows: Growth inhibition of human M14 cells assessed as growth percentage at 10 uM incubated for 48 hrs by sulforhodamine B assay relative to control. Particulars: M14, 48 h, read-out: Activity. An outline of the steps: as §1
The next test deals with UO-31. The test is described as follows: Growth inhibition of human UO31 cells assessed as growth percentage at 10 uM incubated for 48 hrs by sulforhodamine B assay relative to control. The following applies: UO-31, 48 h, read-out: Activity. An outline of the steps: as §3
A further test relates to CCRF-CEM. Put plainly: Growth inhibition of human CCRF-CEM cells assessed as growth percentage at 10 uM incubated for 48 hrs by sulforhodamine B assay relative to control. Particulars: read-out: Activity. An outline of the steps: as §2
The next test deals with Hs-578T. The test is described as follows: Growth inhibition of human Hs 578T cells assessed as growth percentage at 10 uM incubated for 48 hrs by sulforhodamine B assay relative to control. Particulars: read-out: Activity. An outline of the steps:
as §1

The subject of the next test is HCT-116. Put plainly: Growth inhibition of human HCT116 cells assessed as growth percentage at 10 uM incubated for 48 hrs by sulforhodamine B assay relative to control. Particulars: HCT-116, 48 h, read-out: Activity. An outline of the steps: as §2
For the next test, the system named is NCI-H226. The test is described as follows: Growth inhibition of human NCI-H226 cells assessed as growth percentage at 10 uM incubated for 48 hrs by sulforhodamine B assay relative to control. Particulars: NCI-H226, 48 h, read-out: Activity. An outline of the steps: as §1
Another test relates to U-251. The test is described as follows: Growth inhibition of human U251 cells assessed as growth percentage at 10 uM incubated for 48 hrs by sulforhodamine B assay relative to control. The following applies: U-251, 48 h, read-out: Activity. An outline of the steps:
as §3

For the molecule `CC(=O)C1=C(C)NC(=O)NC1c1ccc2c(c1)OCO2` (racemic), the growth at 10 µM amounted to 105% in the test on MDA-MB-435; 96.9% with MCF7; 103% with A549; 103% in the test with TK-10; 99% with PC-3; 103% in the test on MOLT-4. The growth at 10 µM with COLO 205 was 104%; in the test on SF-539, 102%; in the test with SNB-75, 94.1%; in the test on SK-MEL-5, 100%; in the test on IGROV-1, 103%; with MDA-MB-468 it was 105%. Moreover, the growth at 10 µM came to 104% with K562; 91.4% with CAKI-1; 104% in the test on SW-620; 98.6% in the test with HL-60(TB); 104% in the test on HT-29; 104% in the test on M14. Moreover, the growth at 10 µM in the test on UO-31 is 83.4%; in the test with CCRF-CEM, 98.5%; in the test with Hs-578T, 111%; in the test on HCT-116, 108%; in the test with NCI-H226, 99.6%; in the test on U-251 it was 100%.
With `CC(=O)C1=C(C)NC(=S)NC1c1ccc2c(c1)OCO2` (racemic), the growth at 10 µM with MDA-MB-435 was 103%; in the test with MCF7 it was 103%; in the test on A549, 105%; in the test on TK-10, 97.6%; with PC-3, 98.1%; with MOLT-4, 98.8%. Moreover, the growth at 10 µM in the test on COLO 205 came to 109%; with SF-539, 98.7%; with SNB-75 it was 90.1%; with SK-MEL-5, 100%; in the test on IGROV-1, 104%; in the test with MDA-MB-468 it was 113%. In addition, the growth at 10 µM in the test with K562 worked out at 98.6%; in the test on CAKI-1, 91.9%; in the test with SW-620, 106%; in the test with HL-60(TB) it was 96.4%; in the test on HT-29, 106%; in the test on M14, 107%. In addition, the growth at 10 µM was found to be 81% in the test with UO-31; 101% in the test with CCRF-CEM; 101% in the test on Hs-578T; 104% with HCT-116; 102% in the test with NCI-H226; 98.2% in the test on U-251.
`CC1=C(C(=O)OCC(C)C)C(c2ccc3c(c2)OCO3)NC(=O)N1` (racemic): the growth at 10 µM in the test with MDA-MB-435 was found to be 109%; in the test on MCF7, 101%; in the test with A549, 109%; with TK-10, 99.4%; in the test with PC-3 it was 92.2%; with MOLT-4, 109%. Moreover, the growth at 10 µM in the test with COLO 205 is 119%; with SF-539, 104%; with SNB-75, 100%; in the test on SK-MEL-5, 101%; with IGROV-1 it was 94.8%; with MDA-MB-468 it was 100%. Besides, the growth at 10 µM came to 113% in the test on K562; 96.3% with CAKI-1; 113% with SW-620; 96% in the test on HL-60(TB); 105% in the test on HT-29; 105% in the test with M14. The growth at 10 µM is 84.8% in the test on UO-31; 104% in the test on CCRF-CEM; 118% in the test on Hs-578T; 105% in the test with HCT-116; 93.1% with NCI-H226; 99.8% with U-251.

The values above are taken from ChEMBL document CHEMBL4406880, “Design, synthesis, and bioactivity of dihydropyrimidine derivatives as kinesin spindle protein inhibitors” (Bioorg Med Chem, 2019).
